Hits are enriched below; roughly 3.5% of the tested compounds scored in any of these assays.
MrgX1 PAM: positive allosteric modulators of MrgX1, primary screen, HEK293 cells, Fluo-4 calcium flux. B-score at 10 µM. 0.63% of 310,000 active. Mas-related G-protein coupled receptor member X1 (Homo sapiens), Q96LB2. AID 588675, 2011. FDSS; active compounds read high;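 active = plate-corrected calcium response at least 3 library SD above typical, normal starting fluorescence, not activating the receptor alone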;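 note: compound read alongside a low EC10 to EC30 dose of BAM8-22 agonist; peak minus trough fluorescence over baseline measured at the second addition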
Target sequence (Q96LB2 whole entry, looked up): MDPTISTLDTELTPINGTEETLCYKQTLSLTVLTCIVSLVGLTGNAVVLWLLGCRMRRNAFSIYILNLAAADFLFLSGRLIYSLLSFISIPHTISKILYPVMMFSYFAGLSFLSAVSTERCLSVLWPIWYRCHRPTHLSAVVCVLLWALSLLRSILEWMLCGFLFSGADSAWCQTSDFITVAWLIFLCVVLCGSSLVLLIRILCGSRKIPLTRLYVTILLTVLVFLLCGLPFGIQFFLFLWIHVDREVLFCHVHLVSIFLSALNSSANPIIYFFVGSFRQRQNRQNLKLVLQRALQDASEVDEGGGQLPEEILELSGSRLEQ
MrgX1 antag: antagonists of human MrgX1 receptor, primary screen, HEK293 cells, Fluo-4 calcium flux; Mas-related G-protein coupled receptor member X1 (Homo sapiens), Q96LB2; BAM8-22 antagonism; active compounds read low; B-score at 10 µM; 1.3% of 310,000 active; AID 588676, 2011;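 active = calcium-response B-score plate-corrected more than 3 library SD below zero, starting fluorescence within 5 deviations, no agonist response on first addition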;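 note: peak minus trough fluorescence over baseline after final BAM8-22 challenge near maximal dose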
RGS4 block: RGS4 inhibitors, primary screen, cell-based, HEK293 M3R inducible RGS4, calcium flux; Regulator of G-protein signaling 4 (Homo sapiens), P49798; Fluo-4 calcium flux; active compounds read high; triggered by carbachol at its EC20; B-score at 10 µM; 0.45% of 310,000 active; AID 463165, 2010;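 active = B-score, a plate-corrected calcium signal, over three deviations above library mean, with baseline fluorescence within five deviations of library mean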;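 note: RGS4 expression induced by doxycycline in cells with stable M3 receptor; B-score is computed from the integrated fluorescence ratio over baseline after carbachol; higher B-score means a larger calcium signal and so more RGS4 inhibition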
Target sequence (P49798 whole entry, looked up): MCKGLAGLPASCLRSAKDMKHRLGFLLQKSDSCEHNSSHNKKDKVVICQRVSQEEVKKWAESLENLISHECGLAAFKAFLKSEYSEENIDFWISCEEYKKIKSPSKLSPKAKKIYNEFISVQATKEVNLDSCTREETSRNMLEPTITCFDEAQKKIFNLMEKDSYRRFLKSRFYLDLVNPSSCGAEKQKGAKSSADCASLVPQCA
MrgX1 agonist: agonists of human MrgX1 receptor, primary screen, HEK293 cells, Fluo-4 calcium flux | Mas-related G-protein coupled receptor member X1 (Homo sapiens), Q96LB2 | Fluo-4 calcium fluorescence, agonist mode; active compounds read high | B-score at 10 µM | 0.44% of 310,000 active | AID 588627, 2011;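 active = calcium response B-score plate-corrected fluorescence ratio at least 3 library SD, with starting fluorescence B-score inside 5 SD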
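Test system: HEK293 cells stably expressing human MrgX1 receptor; Input: fifteen thousand cells per well; Dosing: compound delivered in addition one of three; Schedule: overnight seeding, then 1 h dark dye loading; Technique: Fluo-4 NW calcium fluorescence; Measure: B-scored fluorescence response ratio; Controls: positive and negative controls per plate.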
RGS4 pot: RGS4 potentiators or activators, primary screen, cell-based, HEK293 M3R inducible RGS4, calcium flux; carbachol calcium flux Fluo4; active compounds read low; B-score at 10 µM; 0.92% of 310,000 active;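 active = B-score of the integrated calcium signal more than 4 SD below the library mean, with starting fluorescence not abnormally high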;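 note: negative B-score means reduced calcium response which marks RGS4 activation or potentiation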
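Material: M3R-expressing HEK293 line, RGS4 induced by doxycycline | Schedule: Overnight RGS4 induction, 30 min dye load 37 °C, 20 min compound RT | Measured by: Fluo4 fluorescence kinetic imaging of calcium | Read-out: Integrated calcium ratio converted to B score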
MrgX1 allo conf: MrgX1 positive allosteric modulators, duplicate retest, confirmation, HEK293 cells, Fluo-4 calcium flux. shares compounds with MrgX1 PAM. Fluo-4 calcium fluorescence, FDSS. activation (ratio percentage), % at 10 µM. 13% of 1,200 active. AID 602413, 2012;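 active = ratio at least 3 SD above the weak peptide control, stable starting fluorescence, no direct agonism earlier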;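 note: compound followed by low BAM8-22 agonist challenge near EC20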
MrgX1 ant reconf: MrgX1 receptor antagonists, duplicate retest, confirmation, HEK293 cells, Fluo-4 calcium flux | 19% of 2,300 active | AID 602420, 2012 | BAM8-22 calcium flux; active compounds read low | remaining BAM8-22 calcium response % of control (active compounds read low), % at 10 µM | shares compounds with MrgX1 antag;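 active = remaining agonist calcium response no higher than 100% minus 3 SD of agonist-only control wells, with starting fluorescence near control levels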;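 note: agonist BAM8-22 given at a near maximal EC90 to ECmax level; peak minus minimum fluorescence divided by baseline after agonist addition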
HEK293 Ca flux: nonspecific calcium signal in parental HEK293, confirmation, counter-screen for MrgX1 antagonist project, parental HEK293 cells, Fluo-4 calcium flux; Fluo-4 calcium fluorescence, FDSS; 2% of 4,000 active; AID 624111, 2012; shares compounds with MrgX1 antag; fluorescence ratio F(max-min)/F0 at 10 µM;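 active = duplicate-averaged calcium fluorescence ratio at least three times the standard deviation of buffer wells, a nonspecific response in parental cells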
HEK293 Ca counter: calcium response in parental HEK293 cells, primary screen, counter-screen for MrgX1 allosteric activator project, cell-based, Fluo-4 calcium flux, duplicate; AID 624114, 2012; Fluo-4 fluorescence ratio; active compounds read high; shares compounds with MrgX1 antag; fluorescence ratio F(max-min)/F0 at 10 µM; 0.4% of 4,000 active;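 active = calcium fluorescence ratio, averaged over duplicates, at least 3 SD of the buffer-well ratio, meaning a nonspecific response in receptor-free cells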;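 note: untransfected parental HEK293 lacking MrgX1 used as counterscreen for MrgX1 allosteric activators; fluorescence change taken during the second addition on a kinetic imager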
HEK293 Ca cntr2: calcium response in parental HEK293 cells, primary screen, counter-screen for MrgX1 agonist project, cell-based, Fluo-4 calcium flux, duplicate, agonist mode; 8.7% of 4,000 active; Fluo-4 calcium fluorescence (FDSS); active compounds read high; fluorescence ratio F(max-min)/F0 at 10 µM; shares compounds with MrgX1 antag;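 active = calcium fluorescence ratio at least three times the spread of buffer wells, meaning a non-specific response in parental cells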
* = called active by the depositor.

`C#CCN1C(=O)C(O)(CC(=O)/C=C/c2ccco2)c2ccccc21` (stereo unspecified) gave MrgX1 PAM inactive, MrgX1 antag inactive, RGS4 block inactive, MrgX1 agonist inactive and RGS4 pot inactive.
For O=C(Nc1ccc2c(c1)OCO2)c1ccc(Br)c(S(=O)(=O)N2CCCC2)c1 the results were MrgX1 PAM 14*, MrgX1 antag inactive, RGS4 block inactive, MrgX1 agonist inactive, RGS4 pot inactive, MrgX1 allo conf inactive, HEK293 Ca flux inactive, HEK293 Ca counter inactive and HEK293 Ca cntr2 inactive.
Cc1ccc(CNC(=O)C2CCC(=O)N(CC3CCCCC3)C2)o1 (stereo unspecified) was read as MrgX1 PAM inactive, MrgX1 antag inactive, RGS4 block inactive, MrgX1 agonist inactive and RGS4 pot inactive.
Screening CC[C@H](C)[C@@H](C(=O)NCCCCCCCCCCC(=O)N1CCN(C(=O)OC(C)(C)C)CC1)n1cc(CCCCCNC(=O)OC(C)(C)C)nn1 returned MrgX1 PAM inactive, MrgX1 antag -13*, MrgX1 agonist inactive, MrgX1 ant reconf 44%*, HEK293 Ca flux inactive, HEK293 Ca counter inactive and HEK293 Ca cntr2 inactive.
Screening COc1nc(NC(=O)c2ccc(F)cc2)nc(OC)c1-c1ccccc1 returned MrgX1 PAM 8.2*, MrgX1 antag inactive, RGS4 block inactive, MrgX1 agonist inactive, RGS4 pot inactive, MrgX1 allo conf inactive, HEK293 Ca flux inactive, HEK293 Ca counter inactive and HEK293 Ca cntr2 inactive.
Screening COc1ccc(Nc2cc3n(c(=O)n2)CCc2cc(OC)c(OC)cc2-3)c(C)c1 returned MrgX1 PAM inactive, MrgX1 antag -6.3*, RGS4 block inactive, MrgX1 agonist inactive, RGS4 pot inactive, MrgX1 ant reconf inactive, HEK293 Ca flux inactive, HEK293 Ca counter inactive and HEK293 Ca cntr2 inactive.
For CCOC(=O)c1c(C)nc2ccccc2c1-c1ccccc1 the results were MrgX1 PAM 7.6*, MrgX1 antag inactive, RGS4 block inactive, MrgX1 agonist inactive, RGS4 pot inactive, MrgX1 allo conf inactive, HEK293 Ca flux inactive, HEK293 Ca counter inactive and HEK293 Ca cntr2 inactive.
Screening CC1CCc2sc(C(=O)OCC(=O)NCc3ccc(F)cc3)cc2C1 (stereo unspecified) returned MrgX1 PAM inactive, MrgX1 antag -21*, RGS4 block inactive, MrgX1 agonist inactive, RGS4 pot inactive, MrgX1 ant reconf inactive, HEK293 Ca flux inactive, HEK293 Ca counter inactive and HEK293 Ca cntr2 inactive.
Screening O=C(NC(=S)Nc1cc(S(=O)(=O)N2CCOCC2)ccc1N1CCOCC1)C1CCCC1 returned MrgX1 PAM 7.1*, MrgX1 antag inactive, RGS4 block inactive, MrgX1 agonist inactive, RGS4 pot inactive, MrgX1 allo conf 6.4%*, HEK293 Ca flux inactive, HEK293 Ca counter inactive and HEK293 Ca cntr2 inactive.
